T cruzi growth-1: T. cruzi proliferation inhibition | 77,000 tested, 5.9% active | T. cruzi beta-gal in NIH3T3, GalScreen luminescence, 90 h | inhibition, % at 8.34 µM;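 active = mean inhibition above about 93%, with at least 55% of replicates each passing it, limit read from the data, passing the limit was not always enough; inconclusive = only one of those two conditions holds; inactive = neither condition holds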
Pf Dd2 growth: P. falciparum Dd2 growth inhibition | AID 1159554 | 94,000 tested, 2.3% active | activity change, % at 10 µM | SYBR Green, 72 h; active compounds read low; in the data active = activity change below about -80%; inconclusive = no clear call, values can overlap the other calls
KDM4C inh: blocks human GASC-1 (KDM4C) demethylase activity | Q9H3R0 | GST-KDM4C 2-372, H3K9me3 peptide, LANCE TR-FRET | inhibition, % at 12.5 µM | 96,000 tested, 0.15% active | AID 720574;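 active = mean replicate inhibition above about 25%, with at least 55% of replicates also reaching it, limit read from the data, passing the limit was not always enough; inconclusive = only one of those two conditions met; inactive = neither condition met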
Target sequence (Q9H3R0 2-372 limits assumed): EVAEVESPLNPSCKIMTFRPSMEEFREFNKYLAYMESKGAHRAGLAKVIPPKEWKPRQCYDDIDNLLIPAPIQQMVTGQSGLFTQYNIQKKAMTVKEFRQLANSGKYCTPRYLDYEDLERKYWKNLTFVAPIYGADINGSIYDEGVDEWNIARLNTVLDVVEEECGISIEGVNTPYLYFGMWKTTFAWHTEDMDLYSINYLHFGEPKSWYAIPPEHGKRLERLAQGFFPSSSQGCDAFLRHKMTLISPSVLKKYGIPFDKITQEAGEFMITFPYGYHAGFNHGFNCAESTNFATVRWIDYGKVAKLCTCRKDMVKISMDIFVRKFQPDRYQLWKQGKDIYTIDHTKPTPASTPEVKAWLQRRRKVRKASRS
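Material: GST-tagged GASC-1 (JMJD2C) catalytic fragment, aa 2-372. Input: enzyme final amount 10 nM. Medium: HEPES buffer, pH 7.5, plus ascorbate. Reagent: H3K9me3 peptide substrate, Fe(II), 2-oxoglutarate. Doses: single dose. Times: reaction 30 min RT, detection step 1 h RT. Measured by: LANCE TR-FRET. Evaluation: Fall in 671/618 emission ratio as inhibition.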
IDH1 R132H inh: IDH1 R132H (human) inhibition | O75874 | IDH1 R132H reductase, diaphorase/resazurin fluorescence, 60 min | inhibition, % at 10 µM | 70,000 tested, 0.18% active; in the data active = inhibition above about 34%; inconclusive = no clear call, values can overlap the other calls; inactive = below about 11%;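 note: 0% = DMSO and 100% = no enzyme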
T cruzi growth-2: blocks T. cruzi growth in NIH3T3 host cells; shares compounds with T cruzi growth-1; T. cruzi beta-gal in NIH3T3, GalScreen luminescence, 90 h; 5,600 tested, 72% active; inhibition, % at 8.35 µM;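 active = mean replicate inhibition above about 95% and at least 55% of replicates individually reaching it, limit read from the data; inconclusive = only one of the two criteria is met; inactive = neither criterion is met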
T cruzi growth-3: blocks T. cruzi growth in NIH3T3 host cells; 5,600 tested, 21% active; shares compounds with T cruzi growth-1; inhibition, % at 2.09 µM; T. cruzi beta-gal in NIH3T3, GalScreen luminescence, 90 h; AID 651740;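 active = mean inhibition above about 95%, with at least 55% of replicates also reaching it, limit read from the data; inconclusive = meets just one of the two conditions; inactive = meets neither condition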;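 note: plate controls were neutral control median for no effect and positive control median for full effect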
NIH3T3 tox: cytotoxicity in mouse NIH/3T3 fibroblasts; shares compounds with T cruzi growth-1; NIH/3T3 viability, CellTiter-Glo ATP luminescence, 90 h; cytotoxicity (signal decrease), % at 8.35 µM; 5,600 tested, 14% active; AID 651742;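 active = mean signal decrease across replicates above about 35% based on untreated-well scatter, with enough replicates individually passing, limit read from the data; inconclusive = no rule stated though some were filed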;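 note: 0% = median of neutral control wells and 100% = median of positive control wells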
3T3 cytotox 2: kills mouse NIH/3T3 fibroblasts | shares compounds with T cruzi growth-1 | NIH/3T3 viability, CellTiter-Glo ATP luminescence, 90 h | inhibition, % at 24.9 µM | 5,600 tested, 56% active;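 active = mean loss of cell viability signal at or above a set limit, and enough replicates individually reaching it; inconclusive = meets only the mean limit or only the replicate share; inactive = meets neither condition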;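 note: 0% = median of neutral control wells and 100% = median of positive control wells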
Starred values were filed as active, the others as inactive; ? = inconclusive; . = no result given. An excerpt weighted towards active compounds, which were near 5.8% of everything screened.

SMILES	T cruzi growth-1	Pf Dd2 growth	KDM4C inh	IDH1 R132H inh	T cruzi growth-2	T cruzi growth-3	NIH3T3 tox	3T3 cytotox 2
Cc1ccc(Nc2nc(Nc3ccc(C)cc3)nc(Sc3nnc(C)s3)n2)cc1	.	.	.	0.4	.	.	.	.
Cc1nc(SCC(=O)Nc2ccccc2)n[nH]1	.	.	.	0.2	.	.	.	.
COc1ccc(NC(=O)N2[C@@H]3CNC[C@H]2C3c2ccc(-c3ccc(OC)cc3)cc2)cc1 (some centres not stated)	.	-33.2	0.9	.	.	.	.	.
C[C@@H]1CN([C@@H](C)CO)S(=O)(=O)c2ccc(Br)cc2O[C@@H]1CN(C)Cc1ccccc1	62.0	-5.0	-1.3	-0.6	.	.	.	.
C[C@@H]1CCCCO[C@H](CN(C)C(=O)CCCN(C)C)[C@@H](C)CN([C@H](C)CO)C(=O)c2cc(NC(=O)c3ccccc3)ccc2O1	99.5*	8.3	1.9	3.1	23.2	-38.1	-11.4	9.4
C[C@H](CO)N1C[C@H](C)[C@H](CN(C)C(=O)Nc2ccc3c(c2)OCO3)Oc2cc(C#Cc3cccnc3)ccc2S1(=O)=O	101.3*	?	-1.8	-9.7	48.0	-11.9	-2.9	8.2
C[C@H](CO)N1C[C@H](C)[C@@H](CN(C)S(=O)(=O)c2ccc(Cl)cc2)Oc2c(NC(=O)Nc3ccc(C(F)(F)F)cc3)cccc2C1=O	?	-69.7	.	0.9	90.1	111.3*	46.1*	104.9*
C[C@@H]1CN([C@H](C)CO)C(=O)c2cc(NC(=O)Nc3cccc4ccccc34)ccc2O[C@H]1CN(C)Cc1ccc(-c2ccccc2)cc1	112.3*	8.5	0.6	-0.6	103.2*	90.7	8.7	-1.4
C[C@@H]1CN([C@H](C)CO)C(=O)c2cccc(NC(=O)Nc3ccc(C(F)(F)F)cc3)c2O[C@H]1CN(C)S(=O)(=O)c1ccc(F)cc1	?	9.7	-5.2	6.4	107.8*	33.8	9.8	39.3*
COCC#Cc1ccc2c(c1)O[C@H](CN(C)Cc1cncnc1)[C@@H](C)CN([C@@H](C)CO)S2(=O)=O	-3.6	-7.4	-2.9	-1.8	.	.	.	.
COCC(=O)N(C)C[C@@H]1Oc2cc(C#CC(C)(C)O)ccc2S(=O)(=O)N([C@@H](C)CO)C[C@@H]1C	.	1.6	-0.2	0.2	.	.	.	.
Cc1noc(C)c1S(=O)(=O)Nc1ccc2c(c1)C(=O)N([C@H](C)CO)C[C@H](C)[C@@H](CN(C)C(=O)Nc1ccc(C(F)(F)F)cc1)OCCCC[C@H](C)O2	113.8*	-38.5	0.3	9.6	100.5*	93.6	20.4	?
CN1c2ccc(C#Cc3cccnc3)cc2[C@@H]2[C@@H](CCN2C(=O)C2CCCC2)[C@H]1CO	.	-66.2	6.2	.	.	.	.	.
C[C@H]1CN([C@@H](C)CO)S(=O)(=O)c2ccc(C#CC3CC3)cc2O[C@@H]1CN(C)Cc1cccc(F)c1	.	-23.4	1.3	-2.5	.	.	.	.
CO[C@H](CN(C)S(=O)(=O)c1cccc(Cl)c1)[C@H](C)CN([C@@H](C)CO)S(=O)(=O)c1cccc(Cl)c1	99.3*	-52.4	-1.1	-0.6	109.7*	24.3	49.3*	57.7*
COc1ccc(-c2ccc3c(c2)O[C@@H](CN(C)C(=O)c2ccccc2F)[C@H](C)CN([C@@H](C)CO)S3(=O)=O)cc1	110.0*	-70.0	-5.2	1.9	89.8	43.8	46.9*	78.6*
C[C@@H]1CN([C@@H](C)CO)C(=O)c2cc(NC(=O)C3CCCCC3)ccc2O[C@@H]1CN(C)Cc1ccc(C(F)(F)F)cc1	72.2*	11.3	-0.8	0.8	78.4	15.3	26.4	31.4*
CC(C)CC#Cc1ccc([C@H]2[C@@H](CO)N3CCCCN(C(=O)Nc4ccccc4)C[C@H]23)cc1	37.2	-22.9	-1.3	.	.	.	.	.
CC(C)CC#Cc1ccc2c(c1)O[C@H](CN(C)Cc1ccccn1)[C@@H](C)CN([C@H](C)CO)S2(=O)=O	124.4*	-56.7	1.6	-0.6	106.4*	93.8	22.3	106.1*
CCC(=O)N1CC[C@@H]2[C@H]1c1cc(-c3ccccc3)ccc1N(C)[C@H]2CO	35.6	-5.1	2.4	.	.	.	.	.
